# This is a sample that favours compounds with a hit; in the whole collection about 2.9% have one here.
# CHO-K1 Ca antag: nonselective inhibitor or artifact in parental CHO-K1 cells. ATP-induced calcium, Fluo-8 fluorescence. inhibition, % at 3 µM. 360,000 compounds, 0.6% hits;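 active means inhibition above a per-plate cutoff, the plate's mean sample inhibition plus 3 SD, cut at about 24% in these data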
# M1 ag parental: M1 agonist counterscreen hit in parental CHO-K1 cells. activation, % at 3 µM. Fluo-8 calcium fluorescence; scaled to maximal ATP response, vehicle zero. 360,000 compounds, 0.48% hits; in the data active means activation above about 15%;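 further: untransfected CHO-K1 host cells lacking M1 receptor as counterscreen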
# OX1R antag-1: antagonists of human orexin 1 receptor (OX1R) | O43613 | OX1R-expressing cells, FRET antagonist read-out | inhibition, % at 6.6 µM | 330,000 compounds, 1.8% hits; in the data active means inhibition mostly above about 38%, no sharp cut-off; inactive means mostly below about 40%
# Target sequence (O43613 whole entry, looked up): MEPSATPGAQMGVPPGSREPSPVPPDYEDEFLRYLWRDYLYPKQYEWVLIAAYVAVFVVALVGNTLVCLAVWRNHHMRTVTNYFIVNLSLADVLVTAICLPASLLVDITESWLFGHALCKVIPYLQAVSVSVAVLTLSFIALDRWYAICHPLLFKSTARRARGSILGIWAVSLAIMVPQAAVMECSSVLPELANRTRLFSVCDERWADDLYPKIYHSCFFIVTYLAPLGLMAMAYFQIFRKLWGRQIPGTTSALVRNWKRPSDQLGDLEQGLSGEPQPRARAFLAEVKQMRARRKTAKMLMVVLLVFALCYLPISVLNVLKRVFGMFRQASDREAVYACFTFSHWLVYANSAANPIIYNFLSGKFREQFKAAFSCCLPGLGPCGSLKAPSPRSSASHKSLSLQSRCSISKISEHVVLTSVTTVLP
# CHO-K1 Ca PAM: M1 PAM counterscreen hit in parental CHO-K1 cells. ATP EC20, Fluo-8 calcium fluorescence; 0% at ATP EC20, 100% at ATP max. activation, % at 3 µM. 360,000 compounds, 0.02% hits;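 active means activation above the run cutoff, the mean activation of all test compounds plus 3 SD, cut at about 40% in these data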;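 further: peak over basal fluorescence ratio in a 140 s read after ATP addition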
# OX1R antag-2: antagonists of human orexin 1 receptor; O43613; CHO/OX1R cells, Fluo-8 calcium fluorescence, orexin A; inhibition, % at 5 µM; 330,000 compounds, 0.43% hits;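 active means inhibition above its plate's threshold, mean inhibition of all tested compounds on the plate plus 3 SD, cut at about 37% in these data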
# CHO parental Ca: signal in parental CHO cells, OX1R antagonist counter-screen; parental CHO-K1, ATP-induced calcium, Fluo-8 fluorescence; inhibition, % at 5.6 µM; 330,000 compounds, 0.63% hits;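 active means inhibition above that plate's mean sample inhibition plus 3 SD, cut at about 26% in these data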
#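 Material – parental CHO cells · Reagent – ATP stimulus · Compound – single nominal dose of 5.6 µM per compound · Detection – Fluo-8 fluorescence · Read-out basis – percent inhibition of calcium signal · Controls – ATP-challenged DMSO wells low, unchallenged DMSO wells high · Repeats – no replicates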
# OX1R HTRF conf: OX1R (human) antagonism, HTRF confirmed. shares compounds with OX1R antag-1. OX1R-expressing cells, HTRF antagonist assay. inhibition, % at 6.6 µM. 1,800 compounds, 49% hits; in the data active means inhibition above about 55%;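 further: CHO cells expressing OX1R stimulated with orexin A at about EC80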
# CHO-K1 HTRF: counter-screen: parental CHO-K1 HTRF response. 1,800 compounds, 48% hits. inhibition, % at 6.6 µM. shares compounds with OX1R antag-1. AID 493232. parental CHO-K1 cells, HTRF counterscreen; in the data active means inhibition above about 17%
# A number is an active result; – = inactive; · = not tested or not shown; + = active, no number.
SMILES,CHO-K1 Ca antag,M1 ag parental,OX1R antag-1,CHO-K1 Ca PAM,OX1R antag-2,CHO parental Ca,OX1R HTRF conf,CHO-K1 HTRF
COc1ccc(-c2nc(CN3CCN(C(=O)c4ccco4)CC3)c(C)o2)c(OC)c1C,–,–,–,–,–,–,·,·
COC(=O)c1ccc2c(c1O)C(=O)c1ccccc1C2=O,–,–,–,–,–,–,·,·
COc1cc2c(cc1O)CC[n+]1cc3c(OC)c(OC)ccc3cc1-2,–,–,77,–,–,–,–,37
Cn1nnnc1Sc1ccc(C(=O)O)cc1[N+](=O)[O-],–,–,90,–,–,–,–,54
Cc1cccc(C(=O)Oc2ccc3ccc(O)cc3c2)c1,–,–,–,–,–,–,·,·
CC(=O)c1cccc(NC(=O)CCS(=O)(=O)c2cccc3nsnc23)c1,–,–,89,–,–,–,–,25
O=C(N/N=C/c1cc(Cl)c(O)c(Cl)c1)c1cc2c(ccc3ccccc32)o1,–,–,92,–,–,–,–,–
CC(NC(=O)COC(=O)c1ccc([N+](=O)[O-])s1)c1ccccc1 (stereo not drawn),–,–,81.3,–,–,–,–,17.4
COc1ccc(C(=O)Nc2cc(OC)cc3cccnc23)cc1,–,–,98.5,–,–,–,86.0,21.6
O=C1C(=O)N(CCN2CCOCC2)C(c2ccccn2)/C1=C(/O)c1ccccc1 (stereo not drawn),–,–,178.5,–,–,–,–,36.0
Cc1ccc(/C=C/S(=O)(=O)NCC(=O)OCC(=O)NCc2ccccc2)cc1,–,–,–,–,–,–,·,·
Oc1cccc2c3c(oc12)CCCC3,–,–,–,–,–,–,·,·
Cc1cc(OCC(=O)Nc2cccc(S(=O)(=O)N3CCCC3)c2)ccc1Cl,–,–,·,–,·,·,·,·
Cc1cc(C)c(C(N)=O)c(SCC(=O)c2cc(C)c(C)cc2C)n1,–,–,–,–,–,–,·,·
Cn1c2ccccc2c2cc(/C=N/NC(=O)c3ccc(N)cc3)ccc21,–,–,88,–,–,–,88,–
CCn1c(C)nc2cc(-c3nc4n(n3)Cc3ccccc3-4)ccc21,–,–,87.7,–,–,–,80.7,–
Cc1n[nH]c(C)c1N1C(=O)c2cccc3c(Br)ccc(c23)C1=O,–,–,79.7,–,–,–,–,40.0
COc1cc(NC(=S)Nc2cccc(C)n2)cc(OC)c1OC,–,–,–,–,–,–,·,·
COC(=O)C1CC2(C(=O)OC)CC(C(=O)OC)(CC(C(=O)OC)C2=O)C1=O (stereo not drawn),–,–,·,–,·,·,·,·
NC1=NC(=O)/C(=C\c2ccc(O)c([N+](=O)[O-])c2)S1,–,–,90.5,–,–,–,69.3,57.9
O=C1C=C(c2cccc3c2oc2ccccc23)CCC1,–,–,81,–,–,–,60,–
COc1ccc2cc(C(=O)C3CCCN(C(=O)c4cnccn4)C3)ccc2c1 (stereo not drawn),–,–,97,–,–,–,–,–
CC(C(=O)Nc1cccnc1)c1ccc([N+](=O)[O-])cc1 (stereo not drawn),–,–,–,–,–,–,·,·
CCN(CC)c1ccc2cc(C(C)=O)c(=O)oc2c1,–,–,95.7,–,–,–,–,–
Cc1ccsc1C(=O)OCC(=O)Nc1nnc(-c2ccccc2)o1,–,–,78.2,–,–,–,–,–
SMILES,CHO-K1 Ca antag,M1 ag parental,OX1R antag-1,CHO-K1 Ca PAM,OX1R antag-2,CHO parental Ca,OX1R HTRF conf,CHO-K1 HTRF
Cc1ccc(-n2nc3cc(C)c(N)cc3n2)cc1,–,–,–,–,–,–,·,·
COCCN(C(=S)Nc1c(C)cccc1C)C(C)c1cccs1 (stereo not drawn),–,–,146.8,–,–,–,–,–
O=C(N/N=C/c1cn(-c2ccccc2)nc1-c1ccc(F)cc1)c1ccc2c(c1)OCO2,–,–,–,–,–,–,·,·
CCOc1ccc2oc(C(=O)Nc3ccc(C)cn3)c(C)c2c1,–,–,·,–,·,·,·,·
CC1CCC/C(=N/Nc2ccc([N+](=O)[O-])cc2[N+](=O)[O-])C1 (stereo not drawn),–,–,107.5,–,–,–,–,27.1
Cc1ccccc1-c1nc(S(=O)(=O)c2ccccc2)c(N2CCCC2)o1,–,–,–,–,–,–,·,·

# Source: PubChem (The Scripps Research Institute Molecular Screening Center)
